Experimental data published in ChEMBL document CHEMBL1158037, “Taraxasterane- and ursane-type triterpenes from Nerium oleander and their biological activities” (J Nat Prod, 2006).

Assays:
A549 [1] = experiment: Cytotoxicity against human A549 cells after 24 hrs by MTT assay; type: functional, cell-based; settings: A549, 24 h
Method in brief: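 A549 cells incubated 24 h with serial dilutions of compound; viability (%) by MTT used to derive IC50. Triplicate cultures.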

[2] = Cytotoxicity against human WI38 cells by WST-8 assay; type: cell-based; settings: WI-38
Method in brief: (§1)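 Growth inhibition of WI-38, VA-13 and HepG2 cells, with Taxol and ADM as positive controls; IC50 taken as concentration giving 50% growth inhibition.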

WI-38 VA13 = experiment: Cytotoxicity against human VA-13 cells by WST-8 assay; type: functional, cell-based; method in brief: as §1
A549 [3] = experiment: Antiinflammatory activity in human A549 cells assessed as inhibition of ICAM1 induction pretreated for 1 hr before IL1alpha challenge and incubated for 6 hrs in presence of IL1alpha; type: functional, cell-based
Method in brief: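 A549 cells (human lung carcinoma, used as endothelial model) exposed to a range of compound concentrations for 1 h, then IL-1α added and culture continued 6 h. ICAM-1 measured by primary and secondary antibodies plus enzyme substrate, absorbance at 415 nm. Triplicate cultures; IC50 reported.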

[4] = Cytotoxicity against human Hep G2 by WST-8 assay; type: functional; settings: HepG2; method in brief: as §1

Row | IC50 (A549 [3]) | Structure (SMILES) | IC50 (A549 [1]) | IC50 [2] | IC50 (WI-38 VA13) | IC50 [4]
1 | 158 µM | C[C@H]1[C@H](C)CC[C@]2(C=O)CC[C@]3(C)C(=CC[C@@H]4[C@@]5(C)CC[C@H](O)C(C)(C)[C@@H]5CC[C@]43C)[C@H]12 | 205 µM | 94.7 µM | 85.4 µM | 99 µM
2 | > 316 µM | C[C@H]1[C@H](C)CC[C@]2(O)CC[C@]3(C)C(=CC[C@@H]4[C@@]5(C)CC[C@H](O)C(C)(C)[C@@H]5CC[C@]43C)[C@H]12 | > 316 µM | 20.1 µM | 108 µM | 21.1 µM
3 | 80 µM | CO[C@H]1O[C@@]2(C)CC[C@@]13CC[C@]1(C)[C@H](CC[C@@H]4[C@@]5(C)CC[C@H](O)C(C)(C)[C@@H]5CC[C@]41C)[C@H]3[C@@H]2C | 76 µM | 11.8 µM | 11.7 µM | 10.3 µM
4 | > 316 µM | C[C@H]1[C@@H]2[C@H]3CC[C@@H]4[C@@]5(C)CC[C@H](O)C(C)(C)[C@@H]5CC[C@@]4(C)[C@]3(C)CC[C@@]23C=C[C@]1(C)OC3 | > 316 µM | 83.8 µM | 111 µM | 155 µM
